In ChEMBL document CHEMBL1146111, “Factor VIIa inhibitors: chemical optimization, preclinical pharmacokinetics, pharmacodynamics, and efficacy in an arterial baboon thrombosis model” (Bioorg Med Chem Lett, 2006):

Legend:
[1] = target: T1, Coagulation factor VII/tissue factor (Homo sapiens) (UniProt P08709+P13726); test: Selectivity for fVIIa/TF complex over fXa; assay type: protein-complex assay
Outline: (§1)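 Ki ratios; fXa and thrombin assays pH 7.4, fVIIa assay with 7 nM fVIIa, 11 nM relipidated tissue factor, 5 mM CaCl2 and substrate CH3SO2-D-CHA-But-Arg-pNA.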

[2] = target: T1, Coagulation factor VII/tissue factor (Homo sapiens); test: Selectivity for fVIIa/TF complex over fIIa; assay type: protein-complex assay; outline: as §1
[3] = target: T2, Coagulation factor VII (Homo sapiens, UniProt P08709); test: Binding affinity to F7a/TF complex; assay type: protein-complex assay
T2 sequence (P08709 whole entry): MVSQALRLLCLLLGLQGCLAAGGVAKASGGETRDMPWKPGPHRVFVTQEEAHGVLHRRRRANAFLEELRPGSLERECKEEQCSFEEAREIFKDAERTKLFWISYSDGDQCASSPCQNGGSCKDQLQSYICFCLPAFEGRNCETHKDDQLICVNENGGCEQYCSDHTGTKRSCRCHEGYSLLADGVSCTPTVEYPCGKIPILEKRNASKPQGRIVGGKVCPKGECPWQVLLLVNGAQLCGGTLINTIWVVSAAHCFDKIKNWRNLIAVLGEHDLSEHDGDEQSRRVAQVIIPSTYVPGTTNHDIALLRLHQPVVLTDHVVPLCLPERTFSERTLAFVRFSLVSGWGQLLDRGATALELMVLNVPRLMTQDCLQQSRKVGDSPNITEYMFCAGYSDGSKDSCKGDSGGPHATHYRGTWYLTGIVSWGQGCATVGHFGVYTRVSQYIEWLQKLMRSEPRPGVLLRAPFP

[4] = target: T1, Coagulation factor VII/tissue factor (Homo sapiens); test: Anticoagulant potency in human plasma as measured by prothrombin time; assay type: functional, cell-free
Outline: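 Clotting assay in human plasma on a coagulation analyzer run per manufacturer's instructions; concentration doubling prothrombin time reported.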

[5] = test system: Baboon; test: Inhibition of fibrin deposition in baboon at 0.03 mg/kg, iv 1 hr post dose relative to control; assay type: functional; details: Papio, in Papio anubis
Outline: (§2)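 Conscious non-anticoagulated baboons with chronic femoral arterio-venous shunt; single IV bolus, thrombogenic device inserted 5 min post dose. Device: 2 cm ePTFE graft (4 mm id) filled with relipidated tissue factor, flow 100 mL/min (shear 265/s), 60 min. Platelets: 111-In-labeled autologous, gamma camera every 5 min; fibrin: 125-I fibrinogen, graft counted after 30 days decay; PT monitored throughout; reduction vs saline control.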

[6] = Mean residence time in iv dosed C57BL/6 mice; assay type: ADME, organism-based; details: C57BL/6, mouse, in vivo
Outline: (§3)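 Single IV dose to female C57BL/6 mice or male Sprague–Dawley rats, NZW rabbits, Beagle dogs, or baboons; plasma concentrations measured by LC/MS/MS.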

[7] = test system: Rattus norvegicus; test: Volume of distribution in iv dosed Sprague-Dawley rat; assay type: ADME, organism-based; details: in vivo; outline: as §3
[8] = target: T1, Coagulation factor VII/tissue factor (Homo sapiens); test: Ratio of prothrombin time in baboon over prothrombin time in human
[9] = Mean residence time in iv dosed baboon; assay type: ADME, organism-based, Papio; details: in vivo; outline: as §3
[10] = Plasma clearance in iv dosed Beagle dog; assay type: ADME, organism-based, Canis lupus familiaris; outline: as §3
[11] = target: T3, CYP1A2 (Homo sapiens, UniProt P05177); test: Inhibition of CYP1A2 at 10 uM; assay type: ADME
T3 sequence (P05177 whole entry): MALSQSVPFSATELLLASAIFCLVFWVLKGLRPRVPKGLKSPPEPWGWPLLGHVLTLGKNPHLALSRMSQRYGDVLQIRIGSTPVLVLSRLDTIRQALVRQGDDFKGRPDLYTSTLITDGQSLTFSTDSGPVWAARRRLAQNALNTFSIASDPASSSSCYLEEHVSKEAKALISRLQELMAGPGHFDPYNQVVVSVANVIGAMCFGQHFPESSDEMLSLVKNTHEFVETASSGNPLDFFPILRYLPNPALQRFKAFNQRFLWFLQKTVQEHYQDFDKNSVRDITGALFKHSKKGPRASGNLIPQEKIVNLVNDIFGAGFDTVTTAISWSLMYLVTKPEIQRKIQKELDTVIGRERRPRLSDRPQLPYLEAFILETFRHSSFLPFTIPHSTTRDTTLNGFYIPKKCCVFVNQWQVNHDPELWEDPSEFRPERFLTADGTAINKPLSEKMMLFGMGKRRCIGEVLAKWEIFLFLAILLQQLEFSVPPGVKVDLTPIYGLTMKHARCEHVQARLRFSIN
Outline: (§4)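 Five cytochrome P450 isozymes tested at 10 µM; percent inhibition.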

[12] = target: T1, Coagulation factor VII/tissue factor (Homo sapiens); test: Anticoagulant potency in baboon as measured by prothrombin time at 0.5 mg/kg, iv 1 hr post dose; assay type: functional, organism-based; set-up: dose 0.5 mg/kg; details: Papio, target entry is the homologue from another species; outline: as §2
[13] = Mean residence time in iv dosed New Zealand White rabbit; assay type: ADME, organism-based, Oryctolagus cuniculus; details: in vivo; outline: as §3
[14] = test system: Baboon; test: Volume of distribution in iv dosed baboon; assay type: ADME, organism-based, Papio; details: in vivo; outline: as §3
[15] = Plasma clearance in iv dosed Sprague-Dawley rat; assay type: ADME, organism-based; outline: as §3
[16] = Plasma clearance in iv dosed New Zealand White rabbit; assay type: ADME, organism-based, Oryctolagus cuniculus; outline: as §3
[17] = Plasma clearance in iv dosed C57BL/6 mice; assay type: ADME, organism-based; details: C57BL/6, mouse; outline: as §3
[18] = target: CYP2C19 (Homo sapiens, UniProt P33261); test: Inhibition of CYP2C19 at 10 uM; assay type: ADME; outline: as §4
Chain of CYP2C19 (P33261 whole entry): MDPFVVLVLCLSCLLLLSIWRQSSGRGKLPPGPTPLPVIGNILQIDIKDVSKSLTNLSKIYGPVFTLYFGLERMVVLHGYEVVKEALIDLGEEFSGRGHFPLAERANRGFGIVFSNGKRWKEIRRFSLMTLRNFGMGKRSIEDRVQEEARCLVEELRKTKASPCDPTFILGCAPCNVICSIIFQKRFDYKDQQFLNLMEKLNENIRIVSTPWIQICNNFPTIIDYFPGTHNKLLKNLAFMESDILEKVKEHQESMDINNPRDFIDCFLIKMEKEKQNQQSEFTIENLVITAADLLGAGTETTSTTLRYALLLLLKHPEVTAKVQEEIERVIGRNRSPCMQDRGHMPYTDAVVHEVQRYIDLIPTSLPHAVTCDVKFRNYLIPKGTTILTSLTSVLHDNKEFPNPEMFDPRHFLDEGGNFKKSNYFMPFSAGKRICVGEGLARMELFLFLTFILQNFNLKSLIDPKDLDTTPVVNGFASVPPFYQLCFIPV

[19] = test system: Baboon; test: Inhibition of platelet deposition in baboon at 0.1 mg/kg, iv 1 hr post dose relative to control; assay type: functional; details: Papio, in Papio anubis; outline: as §2
[20] = test system: Baboon; test: Inhibition of fibrin deposition in baboon at 0.5 mg/kg, iv 1 hr post dose relative to control; assay type: functional; details: Papio, in Papio anubis; outline: as §2
[21] = Plasma clearance in iv dosed baboon; assay type: ADME, organism-based, Papio; outline: as §3
[22] = target: CYP3A4 (Homo sapiens, UniProt P08684); test: Inhibition of CYP3A4 at 10 uM; assay type: ADME; outline: as §4
Chain of CYP3A4 (P08684 whole entry): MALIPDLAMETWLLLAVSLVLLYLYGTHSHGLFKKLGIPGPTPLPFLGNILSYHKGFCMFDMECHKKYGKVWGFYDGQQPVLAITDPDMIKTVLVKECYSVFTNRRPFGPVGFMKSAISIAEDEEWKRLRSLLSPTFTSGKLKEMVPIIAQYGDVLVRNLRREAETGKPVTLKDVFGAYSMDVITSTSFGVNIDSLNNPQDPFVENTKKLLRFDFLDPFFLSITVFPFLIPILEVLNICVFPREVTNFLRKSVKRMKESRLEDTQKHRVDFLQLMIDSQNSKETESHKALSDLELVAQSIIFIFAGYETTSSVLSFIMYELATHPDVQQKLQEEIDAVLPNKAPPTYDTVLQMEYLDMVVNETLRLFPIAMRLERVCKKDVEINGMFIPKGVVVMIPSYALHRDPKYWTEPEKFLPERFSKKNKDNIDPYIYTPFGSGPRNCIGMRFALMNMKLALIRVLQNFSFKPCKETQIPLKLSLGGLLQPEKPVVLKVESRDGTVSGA

[23] = Mean residence time in iv dosed Beagle dog; assay type: ADME, organism-based, Canis lupus familiaris; details: in vivo; outline: as §3
[24] = test system: Baboon; test: Inhibition of platelet deposition in baboon at 0.5 mg/kg, iv 1 hr post dose relative to control; assay type: functional; details: Papio, in Papio anubis; outline: as §2
[25] = target: CYP2D6 (Homo sapiens, UniProt P10635); test: Inhibition of CYP2D6 at 10 uM; assay type: ADME; outline: as §4
Chain of CYP2D6 (P10635 whole entry): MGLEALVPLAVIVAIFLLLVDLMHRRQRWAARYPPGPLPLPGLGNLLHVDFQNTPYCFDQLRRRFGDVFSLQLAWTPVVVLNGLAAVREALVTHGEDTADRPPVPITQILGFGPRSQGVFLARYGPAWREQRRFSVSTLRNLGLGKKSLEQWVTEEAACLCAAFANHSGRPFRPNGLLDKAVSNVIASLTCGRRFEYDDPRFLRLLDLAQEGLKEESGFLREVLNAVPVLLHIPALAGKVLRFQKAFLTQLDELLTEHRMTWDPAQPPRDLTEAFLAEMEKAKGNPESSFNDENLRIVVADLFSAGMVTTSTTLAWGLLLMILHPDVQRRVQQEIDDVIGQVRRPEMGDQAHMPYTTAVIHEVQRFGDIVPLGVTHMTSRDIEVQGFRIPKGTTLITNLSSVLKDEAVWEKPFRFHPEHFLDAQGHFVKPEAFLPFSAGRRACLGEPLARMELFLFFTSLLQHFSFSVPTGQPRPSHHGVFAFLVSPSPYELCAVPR

[26] = target: T1, Coagulation factor VII/tissue factor (Homo sapiens); test: Anticoagulant potency in baboon as measured by prothrombin time at 0.1 mg/kg, iv 1 hr post dose; assay type: functional, organism-based; set-up: dose 0.1 mg/kg; details: Papio, target entry is the homologue from another species; outline: as §2
[27] = test system: Mus musculus; test: Volume of distribution in iv dosed C57BL/6 mice; assay type: ADME, organism-based; details: in vivo; outline: as §3
[28] = Mean residence time in iv dosed Sprague-Dawley rat; assay type: ADME, organism-based; details: in vivo; outline: as §3
[29] = test system: Baboon; test: Inhibition of fibrin deposition in baboon at 0.1 mg/kg, iv 1 hr post dose relative to control; assay type: functional; details: Papio, in Papio anubis; outline: as §2
[30] = target: CYP2C9 (Homo sapiens, UniProt P11712); test: Inhibition of CYP2C9 at 10 uM; assay type: ADME; outline: as §4
Chain of CYP2C9 (P11712 whole entry): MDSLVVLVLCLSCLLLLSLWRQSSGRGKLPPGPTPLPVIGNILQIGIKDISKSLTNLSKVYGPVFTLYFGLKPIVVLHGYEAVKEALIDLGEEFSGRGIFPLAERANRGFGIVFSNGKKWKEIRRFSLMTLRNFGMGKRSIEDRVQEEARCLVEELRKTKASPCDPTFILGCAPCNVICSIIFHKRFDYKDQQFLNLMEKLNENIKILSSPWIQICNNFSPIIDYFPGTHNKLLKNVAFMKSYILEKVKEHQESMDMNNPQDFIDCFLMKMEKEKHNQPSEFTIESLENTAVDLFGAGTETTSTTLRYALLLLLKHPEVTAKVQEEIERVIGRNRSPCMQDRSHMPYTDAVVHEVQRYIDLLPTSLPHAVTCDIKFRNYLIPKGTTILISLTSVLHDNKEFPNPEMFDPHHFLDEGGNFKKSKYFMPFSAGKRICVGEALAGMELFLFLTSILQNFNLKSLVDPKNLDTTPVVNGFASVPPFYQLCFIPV

[31] = target: T1, Coagulation factor VII/tissue factor (Homo sapiens); test: Anticoagulant potency in baboon as measured by prothrombin time at 0.03 mg/kg, iv 1 hr post dose; assay type: functional, organism-based; set-up: dose 0.03 mg/kg; details: Papio, target entry is the homologue from another species; outline: as §2
[32] = test system: Baboon; test: Inhibition of platelet deposition in baboon at 0.03 mg/kg, iv 1 hr post dose relative to control; assay type: functional; details: Papio, in Papio anubis; outline: as §2
[33] = target: T1, Coagulation factor VII/tissue factor (Homo sapiens); test: Anticoagulant potency in human plasma as measured by activated partial thromboplastin time
[34] = test system: Canis familiaris; test: Volume of distribution in iv dosed Beagle dog; assay type: ADME, organism-based, Canis lupus familiaris; details: in vivo; outline: as §3
[35] = test system: Baboon; test: Effect on reduction of platelet deposition in iv dosed baboon after 60 mins; assay type: functional, organism-based; details: Papio, 1 h
Outline: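 Sigmoid Emax model fitted to dose (mg/kg) versus percent inhibition of platelet deposition relative to control at 60 min post IV bolus in the baboon A-V shunt model; ED50 is the dose producing 50% of maximum effect.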

[36] = test system: Oryctolagus cuniculus; test: Volume of distribution in iv dosed New Zealand White rabbit; assay type: ADME, organism-based; details: in vivo; outline: as §3

Structure (SMILES): N=C(N)c1ccc2[nH]c(-c3cc(C(CC(=O)O)C(=O)O)cc(-c4cc(NC(N)=O)ccc4O)c3O)nc2c1 (stereo not drawn)
- Ratio Ki [1]: 270
- Ratio Ki [2]: 3400
- Ki [3]: 44 nM
- 2PT [4]: 4.9 µM

Structure (SMILES): N=C(N)c1ccc2nc(-c3cc(C(CC(=O)O)C(=O)O)cc(-c4cc(CC(N)=O)ccc4O)c3O)[nH]c2c1 (stereo not drawn)
- Ki [3]: 12 nM

Structure (SMILES): N=C(N)c1ccc2[nH]c(-c3cc(C(CC(=O)O)C(=O)O)cc(-c4cc(CC(N)=O)ccc4O)c3O)nc2c1 (stereo not drawn)
- Ratio Ki [1]: 280
- Ratio Ki [2]: 12500
- 2PT [4]: 6.4 µM

Structure (SMILES): N=C(N)c1ccc2[nH]c(-c3cc(C(CC(=O)O)C(=O)O)cc(-c4cc(CNC(N)=O)ccc4O)c3O)nc2c1 (stereo not drawn)
- inhibition in vivo at 0.03 mg/kg [5]: 20%
- MRT [6]: 0.392 h
- Vdss [7]: 55.2 mL
- Ratio [8]: 1.05
- MRT [9]: 3.87 h
- clearance [10]: 30.5 mL/min
- inhibition at 10 µM [11]: < 40%
- PT [12]: 11.6 s
- MRT [13]: 3.03 h
- Ratio Ki [1]: 3600
- Vdss [14]: 5854 mL
- clearance [15]: 0.81 mL/min
- clearance [16]: 6.1 mL/min
- clearance [17]: 0.103 mL/min
- inhibition at 10 µM [18]: < 40%
- inhibition in vivo at 0.1 mg/kg [19]: 61%
- inhibition in vivo at 0.5 mg/kg [20]: 86%
- Ratio Ki [2]: > 100000
- clearance [21]: 26.5 mL/min
- inhibition at 10 µM [22]: < 40%
- MRT [23]: 3.73 h
- inhibition in vivo at 0.5 mg/kg [24]: 87%
- inhibition at 10 µM [25]: < 40%
- PT [26]: 11.3 s
- Vdss [27]: 2.43 mL
- MRT [28]: 1.15 h
- inhibition in vivo at 0.1 mg/kg [29]: 64%
- inhibition at 10 µM [30]: < 40%
- PT [31]: 11.3 s
- inhibition in vivo at 0.03 mg/kg [32]: 14%
- 2aPTT [33]: 0.8 µM
- Vdss [34]: 6750 mL
- EC50 [35]: 170 nM
- ED50 ([35]; in Papio anubis, iv): 0.06 mg/kg
- Emax ([35]; in Papio anubis, iv): 99%
- Vdss [36]: 1080 mL

Structure (SMILES): N=C(N)c1ccc2[nH]c(-c3cc(C(CC(=O)O)C(=O)O)cc(-c4cc(C(=O)O)ccc4O)c3O)nc2c1 (stereo not drawn)
- Ratio Ki [1]: 300
- Ratio Ki [2]: 3500
- Ki [3]: 43 nM
- 2PT [4]: 8.2 µM
